Source: PubChem BioAssay (several laboratories)
Arr AP2 block: blocks beta-arrestin peptide binding to AP2 adaptin. AID 504490. FITC-arrestin peptide / GST-AP2 beads, flow cytometry; AP2 beta2 appendage carries R879A mutation. inhibition, % at 10 µM. 340,000 tested, 0.31% active;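 active = inhibition above a set limit, near 3 SD of compounds lacking own fluorescence, cut at about 54% in these data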;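 note: plate controls were DMSO wells for no effect and 5 µM unlabelled arrestin peptide for full effect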
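test system = AP2 appendage R879A on GSH beads | buffer or medium = PBS plus Tween 20 (0.05%) and BSA (0.1%) | incubation = 12 min plus 1 h, RT | detection = bead flow cytometry, FITC channel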
ALR inh: blocks human ALR sulfhydryl oxidase activity | purified ALR, DTT oxidation, H2O2 HRP-luminol luminescence | inhibition, % (test concentration not listed) | 290,000 tested, 3.8% active;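 active = mean replicate inhibition above about 79%, with every replicate also reaching it, limit read from the data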
NALP1 yeast inh: NALP1 inhibition; 280,000 tested, 0.61% active; S. cerevisiae NALP1/ASC/caspase-1 growth, X-gal OD620, 72 h; inhibition, % at 10 µM; in the data active = inhibition mostly above about 24%, no sharp cut-off; inactive = mostly below about 32%
DSG3 Ab inh: blocks pemphigus antibody binding to human desmoglein-3. P32926. DSG3-coupled beads, scFv-anti-DSG3-GFP binding, flow cytometry; hits give low values. binding (percent of control), % at 10 µM. 310,000 tested, 0.48% active. AID 588358;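 active = binding more than 3 SD below its plate's average and above zero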;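 note: hits lower antibody fragment binding to DSG3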
NALP3 yeast inh: blocks the NALP3 inflammasome reconstituted in yeast; Yeast reconstituted NLRP3/ASC/caspase-1, beta-gal luminescence, 24 h; inhibition, % at 10 µM; 330,000 tested, 0.39% active; AID 2825;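 active = inhibition of 50% or more; inactive = inhibition below 50%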;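 note: plate controls were induced DMSO wells for no effect and uninduced yeast grown without galactose for full effect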
PolyA inh: inhibitors of polyadenylation in S. cerevisiae. activity score, % at 12 µM. 300,000 tested, 0.02% active. S. cerevisiae SKY197-pL101 polyadenylation reporter, beta-gal luminescence; efflux-impaired pdr1/pdr3 knockout yeast; score 100 = 6 SD above DMSO;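 active = lowest replicate activity score at least 50, where 100 means six control SD above control mean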;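 note: yeast exposed to compound for 9 h at 30 °C; higher score means more reporter readthrough which indicates perturbed polyadenylation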
The depositor's hits bear a star; ? = inconclusive; / = no result shown. Hits are enriched below; roughly 4.6% of the tested compounds scored in any of these assays.

SMILES	Arr AP2 block	ALR inh	NALP1 yeast inh	DSG3 Ab inh	NALP3 yeast inh	PolyA inh
COc1cc(/C=C/C(=O)OCC(=O)NC(=O)NC(C)(C)C)ccc1O	-6	99*	/	93	-20	17
Cc1ccc(C(C(=O)NCC2CCCO2)N(C(=O)c2snc(C(N)=O)c2N)c2ccc(C)c(C)c2)o1 (configuration not stated)	-11	-6	21	/	10	9
CCCN(CCC)CCNC(=O)C1CCN(Cc2nc(-c3ccc(Cl)cc3)oc2C)CC1	24	-6	-21	100	10	4
Oc1ccc(-c2nc(=S)[nH][nH]2)cc1	34	/	-4	/	18	1
CC1=CC(C)(C)N2C(=O)C(=Nc3ccc(O)cc3)c3cccc1c32	37	97*	-33	88	34	24
Cc1nnc(SCC(=O)c2c(N)n(C3CC3)c(=O)[nH]c2=O)n1-c1ccccc1	-11	0	/	109	9	/
N#CC12CCCCC1CC1CCCCC1(C#N)N2Cc1ccccn1 (configuration not stated)	-14	-4	38*	?	13	0
CC(=O)N(C(C)=O)n1c(C)nc2sc3c(c2c1=O)CCCC3	-10	97*	1	93	-10	3
O=C(CSc1ccccc1)N1CCN(c2ccccc2)CC1	0	11	-2	113	20	17
CCOC(=O)CSc1nc2sc3c(c2c(=O)n1C1CCCCC1)CCN(C)C3	8	100*	6	105	15	10
COc1ccccc1N1CCN(CC(O)COc2ccc3c(c2)OCO3)CC1 (configuration not stated)	4	-22	23*	108	3	7
CCOc1c(O)ccc(/C=C2\SC(=S)NC2=O)c1[N+](=O)[O-]	8	99*	10	102	37	-14
COc1cc(Cl)ccc1OCc1cc(C(=O)N2CCN(C3CCCCC3)CC2)no1	/	/	/	113	/	/
COc1ccccc1CNC(=O)COC(=O)c1ccccc1SCC(=O)N1CCCC1	-5	-5	/	102	-15	1
Cc1cc(NC(=O)CSc2ccc3ccccc3c2)no1	28	99*	-11	98	17	36
COc1cc(/C=C/C(=O)OCC(=O)N2CCC(C)CC2)ccc1O	-9	99*	/	113	21	-11
Cc1ccc(/C(O)=C/c2nc3ccccc3oc2=O)cc1	41	-1	24	96	43	-12
Cc1cc2cc(CNC(=S)Nc3ccc(OC(F)F)cc3)ccc2n1C	16	-6	23	63*	4	-14
Cc1cc(C)nc(NS(=O)(=O)c2ccc(NC(=O)COc3ccccc3)cc2)n1	4	99*	2	109	-10	14
CC(C)=CCOc1c2ccoc2cc2oc(=O)ccc12	5	-8	31	95	21	54*
Cc1ccc(NC(=O)CCC(=O)NNC(=O)Nc2cccc(Cl)c2)c(C)c1	4	-17	16	103	5	3
Cc1ccc(C2OCC(C)([N+](=O)[O-])CO2)cc1 (configuration not stated)	35	/	/	126	/	/
CCCN1C(=O)c2cc(C(=O)NC3CCCCCC3)ccc2C1O (configuration not stated)	52	96*	37	105	-16	14
O=C(CSc1cccc[n+]1[O-])Nc1ccc2c(c1)OCCO2	7	87*	-5	97	8	-1
Cc1cc(C)c(NC(=O)C2CCN(S(C)(=O)=O)CC2)c(C)c1	/	/	/	101	/	/
CCOc1ccc(N(CC(=O)NCc2ccc(F)cc2)C(=O)CCC(=O)Nc2nccs2)cc1	14	-2	23	112	9	-1
CCOC(=O)c1c(NC(=O)C2CCCCC2C(=O)O)sc2c1CCCCC2 (configuration not stated)	15	25	16	110	6	1
O=C(N/N=C/c1cccnc1)c1ccc2ccccc2c1O	-10	28	-7	109	6	/
COc1cc(NC(=O)NCCN2CCN(c3ccccc3)CC2)cc(OC)c1OC	5	98*	17	101	20	9
c1ccc(N2CCN(c3nc4ccccc4n4cnnc34)CC2)cc1	1	97*	7	102	33	-15
